Test results published in ChEMBL document CHEMBL1123468, “Synthesis and antiviral activity of (E)-5-(2-bromovinyl)uracil and (E)-5-(2-bromovinyl)uridine” (1986).
≈ marks a conversion by molar mass, not a printed value.

Legend:
BSC-1 = test: The compound was tested for its antiviral activity against HSV-1 (KOS) virus in BS-C-1A cell line; type: functional, Cercopithecidae; settings: Chlorocebus aethiops
Method in brief: (§1)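 Virus-induced cytopathogenicity in cell culture, scored microscopically. The value is the minimum concentration that cuts viral cytopathogenicity by 50%. Normal cell morphology was also checked microscopically at up to 400 μg/mL.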

E6SM [1] = test: The compound was tested for its antiviral activity against HSV-1 (KOS) virus in E6SM cell line; type: functional; settings: Homo sapiens; method in brief: as §1
E6SM [2] = test: The concentration required to reduce the cytopathogenicity of HSV-1 (KOS) in E6SM cell culture by 50% in presence of 100 ug/mL dThd; type: functional; settings: Homo sapiens
Method in brief: (§2)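 E6SM cells infected with HSV-1 (KOS), with dThd added to the culture medium at the stated concentration. The value is the minimum concentration that reduces viral cytopathogenicity by 50%.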

E6SM [3] = test: The concentration required to reduce the cytopathogenicity of HSV-1 (KOS) in E6SM cell culture by 50% in presence of 100 ug/mL concentrations of 6-aminothymine; type: functional; settings: Homo sapiens
Method in brief: (§3)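 E6SM cells infected with HSV-1 (KOS), with 6-aminothymine or benzylacyclouridine added to the medium at the stated concentration. The value is the minimum concentration that reduces viral cytopathogenicity by 50%.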

E6SM [4] = test: The compound was tested for its antiviral activity against HSV-1 (F) virus in E6SM cell culture; type: functional; settings: Homo sapiens; method in brief: as §1
E6SM [5] = test: The concentration required to reduce the cytopathogenicity of HSV-1 (KOS) in E6SM cell culture by 50% in presence of 50 ug/mL concentrations of benzylacyclouridine; type: functional; settings: Homo sapiens
Method in brief: (§4)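 E6SM cultures were infected with HSV-1 strain KOS. 6-Aminothymine or benzylacyclouridine was present in the medium together with the test compound. The value is the minimum concentration giving 50% reduction of viral cytopathogenicity, scored by the earlier-described cytopathogenicity inhibition procedure.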

E6SM [6] = test: The compound was tested for its antiviral activity against HSV-1 (KOS) virus in E6SM cell culture; type: functional; settings: Homo sapiens; method in brief: as §1
E6SM [7] = test: The compound was tested for its antiviral activity against HSV-1 (McIntyre) virus in E6SM cell culture; type: functional; settings: Homo sapiens; method in brief: as §1
E6SM [8] = test: The compound was tested for its antiviral activity against HSV-2 (196) virus in E6SM cell culture; type: functional; settings: Homo sapiens; method in brief: as §1
E6SM [9] = test: The compound was tested for its antiviral activity against HSV-2 (Lyons) virus in E6SM cell culture; type: functional; settings: Homo sapiens; method in brief: as §1
E6SM [10] = test: The compound was tested for its antiviral activity against TK-HSV-1 (B2006) virus in E6SM cell culture; type: functional; settings: Homo sapiens; method in brief: as §1
E6SM [11] = test: The compound was tested for its antiviral activity against vaccinia virus in E6SM cell culture; type: functional; settings: Homo sapiens; method in brief: as §1
E6SM [12] = test: The compound was tested for its antiviral activity against vesicular stomatitis virus in E6SM cell culture; type: functional; settings: Homo sapiens; method in brief: as §1
E6SM [13] = test: The concentration required to reduce the cytopathogenicity of HSV-1 (KOS) in E6SM cell culture by 50% in absence of dThd; type: functional; settings: Homo sapiens; method in brief: as §2
E6SM [14] = test: The concentration required to reduce the cytopathogenicity of HSV-1 (KOS) in E6SM cell culture by 50% in presence of 1 ug/mL dThd; type: functional; settings: Homo sapiens; method in brief: as §2
E6SM [15] = test: The concentration required to reduce the cytopathogenicity of HSV-1 (KOS) in E6SM cell culture by 50% in presence of 10 ug/mL dThd; type: functional; settings: Homo sapiens; method in brief: as §2
E6SM [16] = test: The concentration required to reduce the cytopathogenicity of HSV-1 (KOS) in E6SM cell culture by 50% in presence of 10 ug/mL concentrations of benzylacyclouridine; type: functional; settings: Homo sapiens; method in brief: as §3
E6SM [17] = test: The concentration required to reduce the cytopathogenicity of HSV-1 (KOS) in E6SM cell culture by 50% in presence of 20 ug/m concentrations of 6-aminothymine; type: functional; settings: Homo sapiens; method in brief: as §3
E6SM [18] = test: The concentration required to reduce the cytopathogenicity of HSV-1 (KOS) in E6SM cell culture by 50% in presence of 3 ug/mL dThd; type: functional; settings: Homo sapiens; method in brief: as §2
E6SM [19] = test: The concentration required to reduce the cytopathogenicity of HSV-1 (KOS) in E6SM cell culture by 50% in presence of 30 ug/mL dThd; type: functional; settings: Homo sapiens
Method in brief: (§5)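 Thymidine (dThd) was added to the E6SM culture medium alongside the test compound, and cells were infected with HSV-1 strain KOS. The endpoint is the minimum inhibitory concentration that reduces viral cytopathogenicity by 50%. The cytopathogenicity inhibition procedure follows the earlier-described method.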

E6SM [20] = test: The concentration required to reduce the cytopathogenicity of HSV-1 (KOS) in E6SM cell culture by 50% in presence of 300 ug/mL dThd; type: functional; settings: Homo sapiens; method in brief: as §5
E6SM [21] = test: The concentration required to reduce the cytopathogenicity of HSV-1 (KOS) in E6SM cell culture by 50% in presence of 4 ug/m concentrations of 6-aminothymine; type: functional; settings: Homo sapiens; method in brief: as §4
E6SM [22] = test: The concentration required to reduce the cytopathogenicity of HSV-1 (KOS) in E6SM cell culture by 50% in presence of absence of concentrations of 6-aminothymine; type: functional; settings: Homo sapiens
E1 SM = test: The compound was tested for its antiviral activity against HSV-1 (KOS) virus in E1SM cell line; type: functional, Homo sapiens; method in brief: as §1
E6SM [23] = test: The concentration required to reduce the cytopathogenicity of HSV-1 (KOS) in E6SM cell culture by 50% in presence of absence of concentrations of benzylacyclouridine; type: functional; settings: Homo sapiens
HeLa [24] = test: The concentration required to reduce the cytopathogenicity of HSV-1 (KOS) in HeLa cell culture by 50% in presence of 4 ug/m concentrations of 6-aminothymine; type: functional; settings: Homo sapiens
HeLa [25] = test: The concentration required to reduce the cytopathogenicity of HSV-1 (KOS) in HeLa cell culture by 50% in presence of absence concentrations of 6-aminothymine; type: functional; settings: Homo sapiens
HeLa [26] = test: The concentration required to reduce the cytopathogenicity of HSV-1 (KOS) in HeLa cell culture by 50% in presence of 100 ug/m concentrations of 6-aminothymine; type: functional; settings: Homo sapiens
HeLa [27] = test: The concentration required to reduce the cytopathogenicity of HSV-1 (KOS) in HeLa cell culture by 50% in presence of 20 ug/m concentrations of 6-aminothymine; type: functional; settings: Homo sapiens
HEp-2 = test: The compound was tested for its antiviral activity against HSV-1 (KOS) virus in HEp-2M cell line; type: functional; settings: Homo sapiens; method in brief: as §1
HSF (VGS) = test: The compound was tested for its antiviral activity against HSV-1 (KOS) virus in HSF (VGS) cell line; type: functional; settings: Homo sapiens; method in brief: as §1
M21 = test: The compound was tested for its antiviral activity against HSV-1 (KOS) virus in M-21 (GM137) cell line,; type: functional; settings: Homo sapiens; method in brief: as §1
Mo = test: The compound was tested for its antiviral activity against HSV-1 (KOS) virus in MO cell line; type: functional; settings: Homo sapiens; method in brief: as §1
PRK = test: The compound was tested for its antiviral activity against HSV-1 (KOS) virus in PRK cell line; type: functional; settings: Oryctolagus cuniculus
Method in brief: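 Primary rabbit kidney cells infected with HSV-1 (KOS). The value is the minimum concentration that cuts viral cytopathogenicity by 50%. Cytotoxicity was judged as microscopically detectable alteration of cell morphology at up to 400 μg/mL.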

[28] = The concentration required to reduce the cytopathogenicity of HSV-1 (KOS) in PRK cell culture absence concentrations of 6-aminothymine; type: functional; settings: Oryctolagus cuniculus
[29] = The concentration required to reduce the cytopathogenicity of HSV-1 (KOS) in PRK cell culture by 50% in presence of 100 ug/mL concentrations of 6-aminothymine; type: functional; settings: Oryctolagus cuniculus
Method in brief: (§6)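 The cells were primary rabbit kidney (PRK) cultures infected with HSV-1 strain KOS, with 6-aminothymine co-present in the medium. The value is the minimum inhibitory concentration that reduces viral cytopathogenicity by 50%, using the previously described cytopathogenicity inhibition method.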

[30] = The concentration required to reduce the cytopathogenicity of HSV-1 (KOS) in PRK cell culture by 50% in presence of 20 ug/mL concentrations of 6-aminothymine; type: functional; settings: Oryctolagus cuniculus; method in brief: as §6
[31] = The concentration required to reduce the cytopathogenicity of HSV-1 (KOS) in PRK cell culture by 50% in presence of 40 ug/mL concentrations of 6-aminothymine; type: functional; settings: Oryctolagus cuniculus; method in brief: as §6
T-21 (LR) = test: The compound was tested for its antiviral activity against HSV-1 (KOS) virus in T-21 (LR) cell line; type: functional; settings: Homo sapiens; method in brief: as §1
Vero = test: The compound was tested for its antiviral activity against HSV-1 (KOS) virus in vero cell line; type: functional; settings: Chlorocebus sabaeus; method in brief: as §1
HeLa [32] = test: The compound was tested for its antiviral activity against HSV-1 (KOS) virus in HeLa cell line; type: functional; settings: Homo sapiens; method in brief: as §1
E6SM [33] = test: The compound was tested for its antiviral activity against HSV-2 (G) virus in E6SM cell culture; type: functional; settings: Homo sapiens; method in brief: as §1
BALB/3T3 = test: The compound was tested for its antiviral activity against HSV-1 (KOS) virus in BALB/3T3 cell line; settings: Mus musculus

SMILES: O=c1[nH]c(=O)n([C@@H]2O[C@H](CO)[C@@H](O)[C@H]2O)cc1/C=C/Br
- MIC50 (BSC-1): > 400 mg/L
- MIC50 (E6SM [1]): 4 mg/L (≈ 11.5 µM)
- MIC50 (E6SM [2]): > 400 mg/L
- MIC50 (E6SM [3]): 4 mg/L
- MIC50 (E6SM [4]): 7 mg/L (≈ 20 µM)
- MIC50 (E6SM [5]): 10 mg/L
- MIC50 (E6SM [6]): 4 mg/L (≈ 11.5 µM)
- MIC50 (E6SM [7]): 2 mg/L (≈ 5.73 µM)
- MIC50 (E6SM [8]): > 400 mg/L
- MIC50 (E6SM [9]): > 400 mg/L
- MIC50 (E6SM [10]): > 200 mg/L
- MIC50 (E6SM [11]): > 400 mg/L
- MIC50 (E6SM [12]): > 400 mg/L
- MIC50 (E6SM [13]): 7 mg/L (≈ 20 µM)
- MIC50 (E6SM [14]): 7 mg/L
- MIC50 (E6SM [15]): 70 mg/L
- MIC50 (E6SM [16]): 4 mg/L
- MIC50 (E6SM [17]): 3 mg/L
- MIC50 (E6SM [18]): 4 mg/L
- MIC50 (E6SM [19]): > 400 mg/L
- MIC50 (E6SM [20]): > 400 mg/L
- MIC50 (E6SM [21]): 3 mg/L
- MIC50 (E6SM [22]): 4 mg/L
- MIC50 (E1 SM): 1 mg/L (≈ 2.86 µM)
- MIC50 (E6SM [23]): 4 mg/L
- MIC50 (HeLa [24]): 0.4 mg/L
- MIC50 (HeLa [25]): 0.2 mg/L
- MIC50 (HeLa [26]): 1 mg/L
- MIC50 (HeLa [27]): 0.4 mg/L
- MIC50 (HEp-2): 150 mg/L (≈ 430 µM)
- MIC50 (HSF (VGS)): 1 mg/L (≈ 2.86 µM)
- MIC50 (M21): 4 mg/L (≈ 11.5 µM)
- MIC50 (Mo): > 400 mg/L
- MIC50 (PRK): 7 mg/L (≈ 20 µM)
- MIC50 [28]: 10 mg/L (≈ 28.6 µM)
- MIC50 [29]: 10 mg/L
- MIC50 [30]: 10 mg/L
- MIC50 [31]: 10 mg/L
- MIC50 (T-21 (LR)): 10 mg/L (≈ 28.6 µM)
- MIC50 (Vero): > 400 mg/L
- MIC50 (HeLa [32]): 0.4 mg/L (≈ 1.15 µM)
- MIC50 (E6SM [33]): > 400 mg/L
- MIC50 (BALB/3T3): > 400 mg/L
